Type in all cases: functional
Test [1] relates to A498. In words: Growth inhibition of human A498 cells assessed as cell growth at 10 uM after 48 hrs by sulforhodamine B assay. The following applies: A498, 48 h, read-out: Activity. The method, boiled down: (§1)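 NCI-60 single-dose screen at 10 µM: cells in RPMI 1640 with 5% FBS, preincubated 24 h, then exposed 48 h at 37 °C. TCA fixation (16% final for suspension cells), SRB staining, absorbance 515 nm. Percent growth relative to time-zero and untreated control plates; negative values indicate cell kill.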
On the technique in general: In SRB staining, fixed cells bind dye roughly in proportion to their protein.

The test system of test [2] is KM12. In words: Growth inhibition of human KM12 cells after 48 hrs by sulforhodamine B assay. The conditions noted are these: KM12, 48 h. The method, boiled down:
(§2)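 NCI-60 screen: cells in RPMI 1640 with 5% FBS and 2 mM glutamine, 5000–40,000 cells/well, preincubated 24 h. Five concentrations (10-fold dilutions; 100 to 0.001 µM) applied for 48 h at 37 °C. TCA fixation, SRB stain, absorbance at 515 nm. Time-zero plates included; GI50 where 100×(T−T0)/(C−T0)=50.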

For test [3], the system named is OVCAR-4. In words: Growth inhibition of human OVCAR4 cells after 48 hrs by sulforhodamine B assay. The following applies: OVCAR-4, 48 h. The method, boiled down:
(§3)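 NCI-60 panel cells grown in RPMI 1640 with 5% FBS and 2 mM L-glutamine, seeded at 5000–40,000 cells/well and preincubated 24 h. Five 10-fold dilutions (0.001–100 µM) from DMSO stocks were added for 48 h at 37 °C. Adherent cells were fixed with cold TCA (10% final) for 60 min at 4 °C, stained with 0.4% SRB, and read at 515 nm. GI50 was set where 100×(T−T0)/(C−T0)=50.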

Test [4] deals with NCI-H226. The experiment in a line: Growth inhibition of human NCI-H226 cells after 48 hrs by sulforhodamine B assay. The following applies: NCI-H226, 48 h. The method, boiled down: as §3
Test [5] concerns HCT-15. In words: Growth inhibition of human HCT15 cells assessed as cell growth at 10 uM after 48 hrs by sulforhodamine B assay. The following applies: HCT-15, 48 h, read-out: Activity. The method, boiled down:
as §1

Test [6] has as its system HL-60(TB). The experiment in a line: Growth inhibition of human HL-60(TB) cells after 48 hrs by sulforhodamine B assay. The following applies: HL-60, 48 h. The method, boiled down: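 HL-60(TB) cells (suspension) grown in RPMI 1640 with 5% FBS and 2 mM L-glutamine. They were plated and preincubated for 24 h, with T0 plates fixed at that point. Drug was given at five 10-fold dilutions for 48 h at 37 °C. Settled cells were fixed with TCA (16% final), stained with 0.4% SRB in 1% acetic acid and read at 515 nm. GI50 was taken where 100×(T−T0)/(C−T0)=50.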

Test [7] deals with UACC-62. The experiment in a line: Growth inhibition of human UACC62 cells assessed as cell growth at 10 uM after 48 hrs by sulforhodamine B assay. The following applies: UACC-62, 48 h, read-out: Activity. The method, boiled down: (§4)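 Single-dose NCI-60 test at 10 µM. Cells were grown in RPMI 1640 with 5% FBS and 2 mM L-glutamine, preincubated 24 h, with T0 plates TCA-fixed. Exposure was 48 h at 37 °C, 5% CO2. Cells were fixed with cold TCA (final 10%, 4 °C, 60 min), stained with SRB and read at 515 nm. Percent growth was taken relative to T0 and untreated control; negative values denote cell kill.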

In test [8] the test system is SK-MEL-2. In words: Growth inhibition of human SK-MEL-2 cells assessed as cell growth at 10 uM after 48 hrs by sulforhodamine B assay. The conditions noted are these: SK-MEL-2, 48 h, read-out: Activity. The method, boiled down:
(§5)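 Single-dose NCI-60 screen: adherent cells in RPMI 1640 with 5% FBS were exposed to 10 µM for 48 h at 37 °C after a 24 h preincubation. They were fixed in situ with cold TCA (10% final), stained with 0.4% SRB in 1% acetic acid, solubilized in 10 mM Tris base, and read at 515 nm. Percent growth was taken relative to time-zero and control plates.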

The subject of test [9] is IGROV-1. In words: Growth inhibition of human IGROV1 cells assessed as cell growth at 10 uM after 48 hrs by sulforhodamine B assay. The following applies: IGROV-1, 48 h, read-out: Activity. The method, boiled down:
as §1

The test system of test [10] is OVCAR-3. In words: Growth inhibition of human OVCAR3 cells assessed as cell growth at 10 uM after 48 hrs by sulforhodamine B assay. The conditions noted are these: OVCAR-3, 48 h, read-out: Activity. The method, boiled down: as §5
The test system of test [11] is LOX IMVI. The experiment in a line: Growth inhibition of human LOXIMVI cells assessed as cell growth at 10 uM after 48 hrs by sulforhodamine B assay. The following applies: read-out: Activity. The method, boiled down:
as §1

Test [12] relates to ACHN. In words: Growth inhibition of human ACHN cells after 48 hrs by sulforhodamine B assay. The method, boiled down:
as §2

Test [13] deals with UO-31. The experiment in a line: Growth inhibition of human UO31 cells assessed as cell growth at 10 uM after 48 hrs by sulforhodamine B assay. The conditions noted are these: UO-31, 48 h, read-out: Activity. The method, boiled down:
as §4

Test [14] relates to NCI-H322M. The experiment in a line: Growth inhibition of human NCI-H322M cells after 48 hrs by sulforhodamine B assay. The method, boiled down: as §3
In test [15] the test system is SNB-19. In words: Growth inhibition of human SNB19 cells after 48 hrs by sulforhodamine B assay. The conditions noted are these: SNB-19, 48 h. The method, boiled down: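 NCI-60 five-dose screen. Cells were grown in RPMI 1640 with 5% FBS and 2 mM L-glutamine, plated at 5000–40,000 cells/well and incubated 24 h before dosing, with T0 plates TCA-fixed. DMSO stocks were diluted to doses of […] and exposed 48 h at 37 °C, 5% CO2. Cells were fixed with cold TCA (final 10%, 60 min, 4 °C), stained with 0.4% SRB in 1% acetic acid for 10 min, solubilized in 10 mM trizma base and read at 515 nm. GI50 is where 100×(T−T0)/(C−T0)=50.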

Test [16] deals with OVCAR-4. In words: Growth inhibition of human OVCAR4 cells assessed as cell growth at 10 uM after 48 hrs by sulforhodamine B assay. The following applies: OVCAR-4, 48 h, read-out: Activity. The method, boiled down:
as §5

Test [17] relates to NCI-H460. The experiment in a line: Growth inhibition of human NCI-H460 cells after 48 hrs by sulforhodamine B assay. The conditions noted are these: NCI-H460, 48 h. The method, boiled down: as §3
Test [18] deals with CCRF-CEM. In words: Growth inhibition of human CCRF-CEM cells assessed as cell growth at 10 uM after 48 hrs by sulforhodamine B assay. The conditions noted are these: read-out: Activity. The method, boiled down:
as §1

Test [19] has as its system U-251. The experiment in a line: Growth inhibition of human U251 cells assessed as cell growth at 10 uM after 48 hrs by sulforhodamine B assay. The conditions noted are these: U-251, 48 h, read-out: Activity. The method, boiled down: as §4
Test [20] deals with SF-539. The experiment in a line: Growth inhibition of human SF539 cells assessed as cell growth at 10 uM after 48 hrs by sulforhodamine B assay. The following applies: SF-539, 48 h, read-out: Activity. The method, boiled down: as §5
Test [21] relates to LOX IMVI. In words: Growth inhibition of human LOXIMVI cells after 48 hrs by sulforhodamine B assay. The method, boiled down:
as §2

Test [22] relates to CAKI-1. In words: Growth inhibition of human CAKI-1 cells assessed as cell growth at 10 uM after 48 hrs by sulforhodamine B assay. The conditions noted are these: CAKI-1, 48 h, read-out: Activity. The method, boiled down: as §1
For test [23], the system named is SK-MEL-28. The experiment in a line: Growth inhibition of human SK-MEL-28 cells assessed as cell growth at 10 uM after 48 hrs by sulforhodamine B assay. The following applies: SK-MEL-28, 48 h, read-out: Activity. The method, boiled down:
as §5

Test [24] relates to 786-0. In words: Growth inhibition of human 786-0 cells assessed as cell growth at 10 uM after 48 hrs by sulforhodamine B assay. The conditions noted are these: 786-0, 48 h, read-out: Activity. The method, boiled down:
as §1

As for `CC(C)=CCC/C(C)=C/CC/C(C)=C/CC[C@]1(C)CCc2c3c(cc(C)c2O1)OCN(CCCCCO)C3`, the growth at 10 µM in test [1] is 89.7%; in [5], 62.3%; in [7], 93.2%; in test [8], 117%; in test [9], 53.1%; in test [10], 54.6%. Further, the growth at 10 µM in test [11] is -0.88%; in test [13], 50.4%; in [16], 43.3%; in [18], 38.4%; in test [19], -19.9%; in test [20], 95%. The figures for the growth at 10 µM in test [22], in [23] and in [24] were 74.4%, 34.7% and 81.2%, respectively. In addition, the GI50 in [2] is 7.41 µM; in test [3], 5.68 µM; in [4], 6.19 µM; in test [6], 6.26 µM; in test [12], 5.74 µM; in test [14], 6.35 µM. Further, the GI50 was found to be 5.99 µM in test [15], 5.18 µM in test [17] and 6.07 µM in test [21].

With `CC(C)=CCC/C(C)=C/CC/C(C)=C/CC[C@]1(C)CCc2c3c(cc(C)c2O1)OCN(CCCCCCO)C3`, the growth at 10 µM in [1] is 121%; in test [5], 5.75%; in test [7] it was 75.8%; in test [8] it was 62.4%; in test [9], -73.7%; in test [10], -61.6%. For the same compound, the growth at 10 µM was -90.8% in test [11]; -37.8% in [13]; -95.5% in test [16]; -20.6% in test [18]; -91.9% in test [19]; 28.3% in test [20]. Moreover, the figures for the growth at 10 µM in test [22], in test [23] and in [24] were -72.8%, -49.6% and -98%, respectively. The GI50 in test [2] is 0.609 µM; in test [3] it was 0.518 µM; in test [4], 5.27 µM; in test [6], 1.37 µM; in [12], 2.29 µM; in test [14], 3.75 µM. Also, the GI50 amounted to 0.632 µM in [15], 0.692 µM in test [17] and 0.636 µM in test [21].

What is called GI50 is the concentration that inhibits growth by half. The low end stands for greater sensitivity of the cells, the high end for lower sensitivity of the cells.

(Values after ChEMBL document CHEMBL2380254, “Optimization of tocotrienols as antiproliferative and antimigratory leads” (Eur J Med Chem, 2013).)
